Data on three compounds can be found in ChEMBL document CHEMBL6074622, “8-l-Cystinyl Bis(1,8-diazaspiro[4.5]decane) as an Orally Bioavailable l-Cystine Crystallization Inhibitor for Cystinuria” (ACS Med Chem Lett, 2024).

Data set [1] concerns Cystine. The data set is described as follows: Inhibition of L-cystine crystallization in millipore water at room temperature incubated for 72 hrs. In outline:
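Supersaturated L-cystine (2.9 mM) in Millipore water was incubated with varying inhibitor concentrations for 72 h at room temperature and then centrifuged. L-cystine remaining in the supernatant was measured. EC50 was taken from dose–response curves as the concentration giving 50% inhibition of crystallization.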

The subject of data set [2] is Cystine. The data set is described as follows: Inhibition of L-cystine crystallization in aqueous solution assessed as ratio of step velocity in presence of compound to step velocity measured initially in absence of compound at 30 uM by atomic force microscopic analysis. A digest of the protocol: (§1)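 AFM on the {0001} face of L-cystine crystals. Crystals were regrown for 20 min under flowing supersaturated 2 mM L-cystine (20 mL/h). {1010} step velocity was measured without inhibitor (V0), then with inhibitor at 15, 30 or 45 μM (V). Images were taken about 25 min after inhibitor injection. Result reported as a V/V0 range.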

Data set [3] has as its system Cystine. The data set is described as follows: Inhibition of L-cystine crystallization in aqueous solution assessed as ratio of step velocity in presence of compound to step velocity measured initially in absence of compound at 15 uM by atomic force microscopic analysis. In outline:
as §1

Data set [4] has as its system Cystine. Description: Inhibition of L-cystine crystallization in aqueous solution assessed as ratio of step velocity in presence of compound to step velocity measured initially in absence of compound at 45 uM by atomic force microscopic analysis. A digest of the protocol: as §1
The nature of data set [5]: Oral bioavailability in Slc3a1-knockout mouse by measuring total parent compound and (2R)-2-amino-3-[[(2R)-2-amino-3-(1,8-diazaspiro[4.5]decan-8-yl)-3-oxo-propyl]disulfanyl]propanoic acid metabolite at 150 micromol/kg or 30 micromol/kg measured upto 24 hrs by LC-MS/MS analysis. The conditions noted are these: in vivo, at 150 µmol/kg. It counts as ADME, organism-based. In outline: (§2)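 Male Slc3a1-knockout mice (4 per route) dosed once by oral gavage in normal saline (150 μmol/kg) or by tail vein injection (30 μmol/kg). Saphenous-vein blood drawn into heparinized capillaries before dosing and at 5, 15, 30 min and 1, 4, 8, 24 h. Plasma stored at −80 °C. Parent and mixed-disulfide metabolite M1 quantitated by LC-MS/MS against synthetic M1. Oral bioavailability derived from oral versus iv exposure.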

Data set [6] is described as follows: Drug metabolism in Slc3a1-knockout mouse assessed as (2R)-2-amino-3-[[(2R)-2-amino-3-(1,8-diazaspiro[4.5]decan-8-yl)-3-oxo-propyl]disulfanyl]propanoic acid metabolite formation. The class given is ADME.
Data set [7] is described as follows: Oral bioavailability in Slc3a1-knockout mouse by measuring (2R)-2-amino-3-[[(2R)-2-amino-3-(1,8-diazaspiro[4.5]decan-8-yl)-3-oxo-propyl]disulfanyl]propanoic acid metabolite at 150 micromol/kg or 30 micromol/kg measured upto 24 hrs by LC-MS/MS analysis. The conditions noted are these: in vivo, at 150 µmol/kg. It counts as ADME, organism-based. In outline: as §2

A short description of data set [8]: Oral bioavailability in Slc3a1-knockout mouse at 150 micromol/kg or 30 micromol/kg measured upto 24 hrs by LC-MS/MS analysis. It counts as ADME, organism-based. To be noted: in vivo, at 150 µmol/kg. In outline: as §2
Data set [9] in a line: Drug level in SLC3A1-knockout mouse urine assessed as (2R)-2-amino-3-[[(2R)-2-amino-3-(1,8-diazaspiro[4.5]decan-8-yl)-3-oxo-propyl]disulfanyl]propanoic acid metabolite concentration in urine at 150 micromol/kg, po measured after 24 hrs. To be noted: in vivo, dose 150 µmol/kg, read-out: Ct. It counts as ADME, organism-based. In outline:
(§3)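 Urine was collected 24 and 48 h after dosing. Parent and mixed-disulfide metabolite were measured, with the metabolite quantitated against chemically synthesized standard.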

A short description of data set [10]: Observed apparent oral clearance in Slc3a1-knockout mouse by measuring (2R)-2-amino-3-[[(2R)-2-amino-3-(1,8-diazaspiro[4.5]decan-8-yl)-3-oxo-propyl]disulfanyl]propanoic acid metabolite at 150 micromol/kg or 30 micromol/kg measured upto 24 hrs by LC-MS/MS analysis. It counts as ADME. To be noted: in vivo, dose 150 µmol/kg. In outline: as §2
The nature of data set [11]: Observed apparent oral clearance in Slc3a1-knockout mouse at 150 micromol/kg or 30 micromol/kg measured upto 24 hrs by LC-MS/MS analysis. The class given is ADME. The conditions noted are these: in vivo, dose 150 µmol/kg. A digest of the protocol: as §2
A short description of data set [12]: Drug level in SLC3A1-knockout mouse urine assessed as (2R)-2-amino-3-[[(2R)-2-amino-3-(1,8-diazaspiro[4.5]decan-8-yl)-3-oxo-propyl]disulfanyl]propanoic acid metabolite concentration in urine at 30 micromol/kg, iv measured after 24 hrs. The conditions noted are these: in vivo, dose 30 µmol/kg, read-out: Ct. The class given is ADME, organism-based. A digest of the protocol: as §3

Data set [13] is described as follows: Half life in Slc3a1-knockout mouse at 150 micromol/kg, po or 30 micromol/kg, iv measured upto 24 hrs by LC-MS/MS analysis. The class given is ADME, organism-based. To be noted: in vivo, dose 150 µmol/kg. In outline:
as §2

The nature of data set [14]: Toxicity in SLC3A1-knockout male mouse assessed as animal death at 150 micromol/kg, po administered daily for 8 weeks. It counts as organism-based. The conditions noted are these: in vivo, 1344 h, dose 150 µmol/kg. A digest of the protocol:
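Slc3a1-knockout male mice, 6 weeks old, bred by Slc3a1 × Slc3a1 mating; one pup per mating treated, one or more littermates as controls. Compound dissolved in water (18.9 mg/mL) and given by daily gavage of 100 μL (150 μmol/kg) for 8 weeks; controls received 100 μL water. Mice were sacrificed at study end, and kidneys and bladders were weighed.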

Data set [15] can be described thus: Cmax in Slc3a1-knockout mouse at 150 micromol/kg, po or 30 micromol/kg, iv measured upto 24 hrs by LC-MS/MS analysis. It counts as ADME, organism-based. The conditions noted are these: in vivo, dose 150 µmol/kg. A digest of the protocol:
as §2

Data set [16] can be described thus: Toxicity in SLC3A1-knockout male mouse assessed as body weight at 150 micromol/kg, po administered daily for 8 weeks (reference value: 20.3 +/- 2.1 g). It counts as organism-based. To be noted: in vivo, 1344 h, dose 150 µmol/kg.
Data set [17] is described as follows: Toxicity in SLC3A1-knockout male mouse assessed as animal death at 150 micromol/kg, po administered daily for 4 weeks. It counts as organism-based. The conditions noted are these: in vivo, 672 h, dose 150 µmol/kg.
Data set [18] can be described thus: Toxicity in SLC3A1-knockout male mouse assessed as increase in body weight at 150 micromol/kg, po administered daily for 8 weeks. It counts as organism-based. To be noted: in vivo, 1344 h, at 150 µmol/kg.
Data set [19] relates to Cystine. Description: In-vivo inhibition of L-cystine crystallization in SLC3A1-knockout male mouse assessed as reduction in stone formation in bladder at 150 micromol/kg, po administered daily for 8 weeks. The class given is functional, organism-based. The arrangement: scale not given: the % may be the effect or the level left. To be noted: dose 150.0 µmol/kg.
Data set [20] in a line: AUC (0 to t) in Slc3a1-knockout mouse by measuring (2R)-2-amino-3-[[(2R)-2-amino-3-(1,8-diazaspiro[4.5]decan-8-yl)-3-oxo-propyl]disulfanyl]propanoic acid metabolite at 150 micromol/kg, po or 30 micromol/kg, iv measured upto 24 hrs by LC-MS/MS analysis. It counts as ADME, organism-based. To be noted: in vivo, dose 150 µmol/kg. In outline:
as §2

The nature of data set [21]: Observed apparent volume of distribution during terminal phase in Slc3a1-knockout mouse by measuring (2R)-2-amino-3-[[(2R)-2-amino-3-(1,8-diazaspiro[4.5]decan-8-yl)-3-oxo-propyl]disulfanyl]propanoic acid metabolite at 150 micromol/kg, po or 30 micromol/kg, iv measured upto 24 hrs by LC-MS/MS analysis. It counts as ADME, organism-based. To be noted: in vivo, dose 150 µmol/kg. A digest of the protocol: as §2

Data set [22] can be described thus: Cmax in Slc3a1-knockout mouse by measuring (2R)-2-amino-3-[[(2R)-2-amino-3-(1,8-diazaspiro[4.5]decan-8-yl)-3-oxo-propyl]disulfanyl]propanoic acid metabolite at 150 micromol/kg, po or 30 micromol/kg, iv measured upto 24 hrs by LC-MS/MS analysis. The class given is ADME, organism-based. The conditions noted are these: in vivo, dose 150 µmol/kg. A digest of the protocol:
as §2

Data set [23] in a line: Observed apparent volume of distribution during terminal phase in Slc3a1-knockout mouse at 150 micromol/kg, po or 30 micromol/kg, iv measured upto 24 hrs by LC-MS/MS analysis. The class given is ADME, organism-based. The conditions noted are these: in vivo, dose 150 µmol/kg. In outline:
as §2

Data set [24] can be described thus: Half life in Slc3a1-knockout mouse by measuring (2R)-2-amino-3-[[(2R)-2-amino-3-(1,8-diazaspiro[4.5]decan-8-yl)-3-oxo-propyl]disulfanyl]propanoic acid metabolite at 150 micromol/kg, po or 30 micromol/kg, iv measured upto 24 hrs by LC-MS/MS analysis. To be noted: in vivo, dose 150 µmol/kg. It counts as ADME, organism-based. A digest of the protocol: as §2
Data set [25] in a line: AUC (0 to t) in Slc3a1-knockout mouse by measuring total parent compound and (2R)-2-amino-3-[[(2R)-2-amino-3-(1,8-diazaspiro[4.5]decan-8-yl)-3-oxo-propyl]disulfanyl]propanoic acid metabolite at 150 micromol/kg, po or 30 micromol/kg, iv measured upto 24 hrs by LC-MS/MS analysis. The class given is ADME, organism-based. To be noted: in vivo, dose 150 µmol/kg. In outline: as §2

A short description of data set [26]: AUC (0 to t) in Slc3a1-knockout mouse at 150 micromol/kg, po or 30 micromol/kg, iv measured upto 24 hrs by LC-MS/MS analysis. The conditions noted are these: in vivo, dose 150 µmol/kg. The class given is ADME, organism-based. In outline: as §2

In turn, `COC(=O)[C@@H](N)CSSC[C@H](N)C(=O)OC` yielded an EC50 in the data set on Cystine [1] of 3530 nM. In addition, the Ratio in the data set with Cystine [2] came out at 0.27; in the data set with Cystine [3], 0.4; in the data set on Cystine [4] it was 0.21.
Compound `CN1CCN(C(=O)[C@@H](N)CSSC[C@H](N)C(=O)N2CCN(C)CC2)CC1` returned an EC50 with Cystine [1] of 59.8 nM. The F came out at 18% in [5], 25% in data set [7] and 2.3% in data set [8]. In data set [6], the Drug metabolism entry is given as “metabolite_detected”. In addition, the Ratio amounted to 0.32 in the data set on Cystine [2], 0.52 with Cystine [3] and 0.3 with Cystine [4].
For `N[C@@H](CSSC[C@H](N)C(=O)N1CCC2(CCCN2)CC1)C(=O)N1CCC2(CCCN2)CC1`, the concentration in [9] is 2.1 µM; in [12], 1 µM. The CL/F_obs is 0.003 micromol/kg/nmol/L/hr in [10] and 0.008 micromol/kg/nmol/L/hr in data set [11]. Besides, the t1/2 in data set [13] stood at 0.6 h; in data set [24], 2.4 h. In the data set with Cystine [1], this compound registered an EC50 of 29.5 nM. For the same compound, the F in [5] turned out to be 22%; in data set [7] it was 27%; in data set [8], 16%. In data set [6], the Drug metabolism entry was “metabolite_detected”. In addition, the Activity entry is “Non-toxic” in data set [14]; 20.3 g in data set [16]; “Non-toxic” in data set [17]; 14.6% in [18]; 8% in the data set on Cystine [19]. The Cmax in [15] turned out to be 11.4 µM; in [22], 16.9 µM. The figures for the Ratio in the data set on Cystine [2], in the data set on Cystine [3] and in the data set with Cystine [4] were 0.04, 0.01 and 0.01, respectively. Moreover, the figures for the AUCt in data set [20], in data set [25] and in data set [26] were 40.963 µM·h, 59.505 µM·h and 18.542 µM·h, respectively. In data set [21], the Vz/F obs came to 0.0108 micromol/kg/nmol/L. Also, in [23], the Vz/F_obs was determined as 0.007 micromol/kg/nmol/L.

As a reminder, the EC50 is the concentration giving half of the maximal effect. By Cmax is commonly meant the highest concentration seen after dosing.
